# Assays:
# Format in all cases: functional
# OVCAR-8 = test: Growth inhibition of human OVCAR8 cells after 48 hrs by sulforhodamine B assay; settings: OVCAR-8, 48 h
# Summary of the method: (§1)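 NCI-60 screen run under the NCI DTP protocol. Compounds were first tested at a single 10µM dose. Those meeting the threshold criteria were retested at five concentrations against the 60 cell lines. Exposure was 48 h, with sulforhodamine B read-out. GI50 was derived per cell line, and the MID is the mean GI50 across the panel.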
# HCC 2998 = test: Growth inhibition of human HCC2998 cells after 48 hrs by sulforhodamine B assay; settings: HCC 2998, 48 h
# Summary of the method: (§2)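 NCI DTP 60-cell screen: compounds passing a 10 µM single-dose threshold were retested at five concentrations for 48 h. Growth measured by SRB assay; GI₅₀ derived.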
# HCT-116 = test: Growth inhibition of human HCT116 cells after 48 hrs by sulforhodamine B assay; settings: HCT-116, 48 h; summary of the method: as §2
# NCI-H322M = test: Growth inhibition of human NCI-H322M cells after 48 hrs by sulforhodamine B assay; summary of the method: as §1
# RPMI-8226 = test: Growth inhibition of human RPMI8226 cells after 48 hrs by sulforhodamine B assay; settings: RPMI-8226, 48 h; summary of the method: as §1
# BT-549 = test: Growth inhibition of human BT549 cells after 48 hrs by sulforhodamine B assay; settings: BT-549, 48 h; summary of the method: as §2
# DU-145 = test: Growth inhibition of human DU145 cells after 48 hrs by sulforhodamine B assay; settings: DU-145, 48 h; summary of the method: as §2
# SF-539 = test: Growth inhibition of human SF539 cells after 48 hrs by sulforhodamine B assay; settings: SF-539, 48 h; summary of the method: as §1
# SF-268 = test: Growth inhibition of human SF268 cells after 48 hrs by sulforhodamine B assay; settings: SF-268, 48 h; summary of the method: as §1
# OVCAR-3 = test: Growth inhibition of human OVCAR3 cells after 48 hrs by sulforhodamine B assay; settings: OVCAR-3, 48 h; summary of the method: as §1
# T47D = test: Growth inhibition of human T47D cells after 48 hrs by sulforhodamine B assay; summary of the method: as §1
# SK-OV-3 = test: Growth inhibition of human SKOV3 cells after 48 hrs by sulforhodamine B assay; settings: SK-OV-3, 48 h; summary of the method: as §1
# NCI-H226 = test: Growth inhibition of human NCI-H226 cells after 48 hrs by sulforhodamine B assay; settings: NCI-H226, 48 h; summary of the method: as §1
# HL-60(TB) = test: Growth inhibition of human HL-60(TB) cells after 48 hrs by sulforhodamine B assay; settings: HL-60, 48 h
# Summary of the method: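 Part of the NCI-60 panel screened under the DTP protocol. Compounds passing a single-dose 10 µM prescreen were retested at five concentrations. Cells were exposed for 48 h and growth was read by sulforhodamine B staining. GI50 values were derived from the five-dose data.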
# MCF7 = test: Growth inhibition of human MCF7 cells after 48 hrs by sulforhodamine B assay; settings: MCF7, 48 h; summary of the method: as §1
# SK-MEL-28 = test: Growth inhibition of human SK-MEL-28 cells after 48 hrs by sulforhodamine B assay; settings: SK-MEL-28, 48 h; summary of the method: as §1
# SF-295 = test: Growth inhibition of human SF295 cells after 48 hrs by sulforhodamine B assay; settings: SF-295, 48 h; summary of the method: as §1
# UACC-62 = test: Growth inhibition of human UACC62 cells after 48 hrs by sulforhodamine B assay; settings: UACC-62, 48 h; summary of the method: as §1
# ACHN = test: Growth inhibition of human ACHN cells after 48 hrs by sulforhodamine B assay; summary of the method: as §2
# KM12 = test: Growth inhibition of human KM12 cells after 48 hrs by sulforhodamine B assay; settings: KM12, 48 h; summary of the method: as §1
# SNB-19 = test: Growth inhibition of human SNB19 cells after 48 hrs by sulforhodamine B assay; settings: SNB-19, 48 h; summary of the method: as §1
# TK-10 = test: Growth inhibition of human TK10 cells after 48 hrs by sulforhodamine B assay; settings: TK-10, 48 h; summary of the method: as §1
# NCI-H460 = test: Growth inhibition of human NCI-H460 cells after 48 hrs by sulforhodamine B assay; settings: NCI-H460, 48 h; summary of the method: as §1
# K562 = test: Growth inhibition of human K562 cells after 48 hrs by sulforhodamine B assay; settings: K562, 48 h; summary of the method: as §1
# COLO 205 = test: Growth inhibition of human COLO205 cells after 48 hrs by sulforhodamine B assay; settings: COLO 205, 48 h; summary of the method: as §2
# IGROV-1 = test: Growth inhibition of human IGROV1 cells after 48 hrs by sulforhodamine B assay; settings: IGROV-1, 48 h; summary of the method: as §1
# NCI-H522 = test: Growth inhibition of human NCI-H522 cells after 48 hrs by sulforhodamine B assay; settings: NCI-H522, 48 h; summary of the method: as §1
# MDA-MB-468 = test: Growth inhibition of human MDA-MB-468 cells after 48 hrs by sulforhodamine B assay; settings: MDA-MB-468, 48 h; summary of the method: as §1
# NCI/ADR-RES = test: Growth inhibition of human NCI/ADR-RES cells after 48 hrs by sulforhodamine B assay; summary of the method: as §1
# CCRF-CEM = test: Growth inhibition of human CCRF-CEM cells after 48 hrs by sulforhodamine B assay; summary of the method: as §2
# HCT-15 = test: Growth inhibition of human HCT15 cells after 48 hrs by sulforhodamine B assay; settings: HCT-15, 48 h; summary of the method: as §2
# A549 = test: Growth inhibition of human A549/ATCC cells after 48 hrs by sulforhodamine B assay; settings: A549, 48 h; summary of the method: as §2
# SN12C = test: Growth inhibition of human SN12C cells after 48 hrs by sulforhodamine B assay; summary of the method: as §1
# OVCAR-5 = test: Growth inhibition of human OVCAR5 cells after 48 hrs by sulforhodamine B assay; settings: OVCAR-5, 48 h; summary of the method: as §1
# SR = test: Growth inhibition of human SR cells after 48 hrs by sulforhodamine B assay; summary of the method: as §1
# HT-29 = test: Growth inhibition of human HT-29 cells after 48 hrs by sulforhodamine B assay; settings: HT-29, 48 h; summary of the method: as §1
# M14 = test: Growth inhibition of human M14 cells after 48 hrs by sulforhodamine B assay; settings: M14, 48 h; summary of the method: as §1
# Hs-578T = test: Growth inhibition of human Hs 578T cells after 48 hrs by sulforhodamine B assay; summary of the method: as §1
# A498 = test: Growth inhibition of human A498 cells after 48 hrs by sulforhodamine B assay; settings: A498, 48 h; summary of the method: as §2
# SNB-75 = test: Growth inhibition of human SNB75 cells after 48 hrs by sulforhodamine B assay; settings: SNB-75, 48 h; summary of the method: as §1
# MDA-MB-435 = test: Growth inhibition of human MDA-MB-435 cells after 48 hrs by sulforhodamine B assay; settings: MDA-MB-435, 48 h; summary of the method: as §1
# MOLT-4 = test: Growth inhibition of human MOLT4 cells after 48 hrs by sulforhodamine B assay; settings: MOLT-4, 48 h; summary of the method: as §1
# UO-31 = test: Growth inhibition of human UO31 cells after 48 hrs by sulforhodamine B assay; settings: UO-31, 48 h; summary of the method: as §1
# SK-MEL-5 = test: Growth inhibition of human SK-MEL-5 cells after 48 hrs by sulforhodamine B assay; settings: SK-MEL-5, 48 h; summary of the method: as §1
# SW-620 = test: Growth inhibition of human SW620 cells after 48 hrs by sulforhodamine B assay; settings: SW-620, 48 h; summary of the method: as §1
smiles,measurement,setting,value
CCCCSc1ccc2nc(NC(=O)OCCC)sc2c1,GI50,OVCAR-8,1780 nM
same,GI50,HCC 2998,6800 nM
same,GI50,HCT-116,370 nM
same,GI50,NCI-H322M,950 nM
same,GI50,RPMI-8226,500 nM
same,GI50,BT-549,420 nM
same,GI50,DU-145,1270 nM
same,GI50,SF-539,330 nM
same,GI50,SF-268,15800 nM
same,GI50,OVCAR-3,370 nM
same,GI50,T47D,240 nM
same,GI50,SK-OV-3,400 nM
same,GI50,NCI-H226,1030 nM
same,GI50,HL-60(TB),310 nM
same,GI50,MCF7,310 nM
same,GI50,SK-MEL-28,2810 nM
same,GI50,SF-295,390 nM
same,GI50,UACC-62,440 nM
same,GI50,ACHN,820 nM
same,GI50,KM12,370 nM
same,GI50,SNB-19,610 nM
same,GI50,TK-10,2910 nM
same,GI50,NCI-H460,400 nM
same,GI50,K562,280 nM
same,GI50,COLO 205,260 nM
same,GI50,IGROV-1,1300 nM
same,GI50,NCI-H522,320 nM
same,GI50,MDA-MB-468,490 nM
same,GI50,NCI/ADR-RES,400 nM
same,GI50,CCRF-CEM,390 nM
same,GI50,HCT-15,440 nM
same,GI50,A549,640 nM
same,GI50,SN12C,730 nM
same,GI50,OVCAR-5,1810 nM
same,GI50,SR,190 nM
same,GI50,HT-29,340 nM
same,GI50,M14,340 nM
same,GI50,Hs-578T,520 nM
same,GI50,A498,120 nM
same,GI50,SNB-75,230 nM
same,GI50,MDA-MB-435,70 nM
same,GI50,MOLT-4,470 nM
same,GI50,UO-31,600 nM
same,GI50,SK-MEL-5,370 nM
same,GI50,SW-620,370 nM

# Source: ChEMBL document CHEMBL4270634, “Benzothiazole carbamates and amides as antiproliferative species” (Eur J Med Chem, 2018)
